G6PDH counter – counter-screen for G6PDH assay hits: L. mesenteroides G6PDH inhibition | inhibition, % at 5 µM | Purified L. mesenteroides G6PDH, diaphorase/resazurin coupled fluorescence, 45 min | hit rate 0.12% among 200,000; in the data active means inhibition above about 50%
HKDC1 inh – inhibitors of human hexokinase HKDC1 | Q2TB90 | recombinant HKDC1, G6PDH/diaphorase resazurin coupled fluorescence | inhibition, % at 20 µM | hit rate 0.16% among 340,000;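 active means inhibition above about 35% when tested at 20 µM, limit read from the data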;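 further: plate controls were DMSO wells with enzyme for no effect and DMSO wells lacking enzyme for full effect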
Target sequence (Q2TB90 whole entry, looked up): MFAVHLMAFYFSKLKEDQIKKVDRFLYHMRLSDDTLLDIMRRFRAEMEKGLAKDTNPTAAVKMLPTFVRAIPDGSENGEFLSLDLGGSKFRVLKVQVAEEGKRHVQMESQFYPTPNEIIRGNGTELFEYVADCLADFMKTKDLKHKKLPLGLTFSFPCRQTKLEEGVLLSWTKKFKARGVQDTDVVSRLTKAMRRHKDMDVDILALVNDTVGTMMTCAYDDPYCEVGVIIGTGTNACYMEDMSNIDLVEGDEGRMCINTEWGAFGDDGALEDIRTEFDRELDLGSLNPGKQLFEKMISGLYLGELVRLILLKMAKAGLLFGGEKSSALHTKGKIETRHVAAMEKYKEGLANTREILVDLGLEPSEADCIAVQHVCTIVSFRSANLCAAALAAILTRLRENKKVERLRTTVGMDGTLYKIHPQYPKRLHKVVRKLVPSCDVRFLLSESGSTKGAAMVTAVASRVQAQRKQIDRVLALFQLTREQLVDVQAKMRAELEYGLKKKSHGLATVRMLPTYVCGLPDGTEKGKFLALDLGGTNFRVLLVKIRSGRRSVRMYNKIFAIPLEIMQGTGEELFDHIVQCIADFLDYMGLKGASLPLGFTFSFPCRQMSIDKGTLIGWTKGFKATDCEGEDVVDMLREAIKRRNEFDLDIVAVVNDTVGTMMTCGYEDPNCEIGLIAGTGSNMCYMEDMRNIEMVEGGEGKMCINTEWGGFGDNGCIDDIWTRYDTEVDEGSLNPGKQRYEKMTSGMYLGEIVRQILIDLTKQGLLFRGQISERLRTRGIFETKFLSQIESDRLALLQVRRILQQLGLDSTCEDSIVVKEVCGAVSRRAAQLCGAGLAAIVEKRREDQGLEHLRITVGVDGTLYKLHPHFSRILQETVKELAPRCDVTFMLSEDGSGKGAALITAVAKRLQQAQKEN
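Incubation: 90 min at room temperature in dark / Material: recombinant HKDC1 (HK5) hexokinase enzyme, produced in-house / Quantity: enzyme 5 µg/mL final / Compound: one dose of 20 µM, 1% DMSO / Reagent: glucose and ATP substrates / Buffer or medium: Tris pH 8.0 buffer with MgCl2, Tween-20, BSA, BME / Technique: resorufin fluorescence at 613 nm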
Diaphorase inh – inhibits diaphorase or chemically oxidizes, flagging diaphorase assay artifacts. hit rate 0.69% among 190,000. inhibition, % at 20 µM. diaphorase resazurin-to-resorufin fluorescence, NADH, 16 min; bacterial (C. kluyveri) enzyme, not human. AID 1217;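 active means primary screen inhibition at 20 µM above a set limit, cut at about 50% in these data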;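 further: plate controls were DMSO with full reaction for no effect and wells lacking NADH for full effect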
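material = Clostridium kluyveri diaphorase enzyme | amount = 0.14 U/mL diaphorase, enzyme working solution | schedule = incubation 16 min, room temperature | detection = fluorescence of resorufin formed from resazurin, Ex 544/Em 590 nm | benchmarks = positive control minus NADH, DMSO neutral control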
Arbovirus inh – blocks arbovirus infection. arbovirus infection cell-based antiviral screen. inhibition, % at 10 µM. hit rate 0.37% among 200,000; in the data active means inhibition above about 30%
Diaph act CS – counter-screen for diaphorase-based assays: diaphorase activators and chemical reducers | hit rate 0.005% among 190,000 | Diaphorase/resazurin coupled assay, resorufin fluorescence, 16 min; active compounds read high; 1 = vehicle wells, 0 = NADH-free wells | AID 1229 | activation factor at 20 µM;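 active means diaphorase activity raised at least twofold by the compound at 20 µM; inactive means activation factor below 2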
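Material: Purified diaphorase enzyme from Clostridium kluyveri | Buffer or medium: 50 mM HEPES pH 7.4 with 4.542 mM MgCl2, 0.005% Tween 20 | Times: 16 min enzyme reaction, ambient temperature | Signal: Red resorufin fluorescence at 544/590 nm excitation/emission | Measure: Increased resorufin signal from activators or reducing compounds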
The depositor's hits bear a star; / = no result given. Shown are actives, neighbours in structure and some others; about 0.74% of the full set was active somewhere.

SMILES	G6PDH counter	HKDC1 inh	Diaphorase inh	Arbovirus inh	Diaph act CS
COc1cc(CNc2ccc(N3CCCC3)cc2)cc(Cl)c1OC	41	16	55*	-23	0.5
O=C(CCNC(=O)c1ccco1)Nc1nc(-c2ccccc2)cs1	/	-8	/	/	/
CCc1ccc(N2CC(C(=O)N/N=C/c3cc([N+](=O)[O-])ccc3O)CC2=O)cc1 (stereo not drawn)	-12	-8	51*	3	0.5
CN(C)Cc1c(O)c(Cl)cc2c3c(c(=O)oc12)CCCC3	6	2	20	32*	0.8
O=C/C(=C\Nc1ccc(Cl)cn1)c1nc2cc(Cl)ccc2o1	2	4	-10	30*	1.1
CCOC(=O)NC1(Nc2cccc(Cl)c2)Oc2ccccc2O1	11	5	55*	-8	0.4
CCCCc1nn2c(N)c(/C=C3\C=Nc4ccccc43)c(=O)nc2s1	4	-2	-6	33*	1.1
C[C@H](CO)N1C[C@H](C)[C@@H](CN(C)Cc2ccc3c(c2)OCO3)Oc2c(NC(=O)Cc3ccccc3)cccc2C1=O	/	0	/	/	/
O=C(COC(=O)c1cccc(S(=O)(=O)N2CCc3ccccc3C2)c1)NCc1ccco1	0	-3	16	10	0.8
CCOC(=O)c1c(S(=O)(=O)N2CCCC(C(=O)Nc3cccc(C)n3)C2)c(C)n(C)c1C (stereo not drawn)	/	-3	/	/	/
CCc1cc(C(=O)Cc2cnn(-c3ccccc3)c2)c(O)cc1O	10	-4	25	-13	0.7
CCCCCCCCCCCn1nnnc1N	/	-6	/	/	/
COC1=C(c2ccccc2)C(=O)c2ccccc2C1=O	46	11	8	-31	0.9
NC(=O)C1=C[C@@H](c2ccc(C(F)(F)F)cc2)C[C@@H](OCc2ccc(CO)cc2)O1	14	5	52*	1	0.5
Oc1ccc(-c2n[nH]c(=S)n2-c2ccc3c(c2)OCCO3)c(O)c1	6	-2	37	33*	0.6
c1ccc2[nH]c3cc4ncnc4cc3nc2c1	31	14	55*	-20	0.4
CC(C)(C)N(Cc1ccccc1)C(=O)CN1C(=O)c2ccccc2S1(=O)=O	/	-1	/	/	/
Cc1ccc(SC(C)C(=O)Nc2ccc(S(=O)(=O)N3CCOCC3)cc2)cc1 (stereo not drawn)	10	8	53*	13	0.5
CC(=O)c1ccc(OCC(=O)Nc2cccc(C(=O)Nc3c(C)n(C)n(-c4ccccc4)c3=O)c2)cc1	/	-2	/	/	/
O=C(CN(C(=O)c1csnn1)c1ccccc1F)NCc1ccccc1	/	1	/	/	/
Cc1cc(C)c(S(=O)(=O)/N=C2\C=C(NS(=O)(=O)c3ccccc3)C(=O)c3ccccc32)c(C)c1	/	19	/	/	/
CC(C)C(=O)N(c1cc2sc(=O)oc2c2ccccc12)S(=O)(=O)c1cccs1	10	45*	61*	-28	0.4
Cc1ccc(/C=C2\SC(=S)N(/N=C/c3cc([N+](=O)[O-])ccc3O)C2=O)o1	12	-12	63*	-3	0.4
C=CCc1cccc2cc(C(=O)Nc3ccccc3C(=O)O)c(=O)oc12	4	11	93*	32*	0.1
Cc1ccc(-n2c(SCC(=O)Nc3cc(S(=O)(=O)N4CCOCC4)ccc3Cl)nc3ccccc3c2=O)cc1	13	-3	9	-5	0.9
SMILES	G6PDH counter	HKDC1 inh	Diaphorase inh	Arbovirus inh	Diaph act CS
COc1ccccc1N1CSC2=C(C#N)C(c3ccc(SC)cc3)CC(=O)N2C1 (stereo not drawn)	35	32	65*	10	0.4
CCOc1ccc(S(=O)(=O)N(CC(=O)N/N=C/c2ccc(-c3ccc([N+](=O)[O-])cc3)o2)c2ccccc2)cc1	7	22	62*	-14	0.4
Cc1cc([N+](=O)[O-])ccc1P(=O)(O)c1ccc([N+](=O)[O-])cc1C	/	-2	/	/	/
O=S(=O)(c1ccc2nc(-c3ccco3)c(-c3ccco3)nc2c1)N1CCOCC1	38	20	67*	-11	0.3
CCCN(Cc1nnc(-c2cccs2)o1)C(=O)c1cccc(S(=O)(=O)N2CCOCC2)c1	/	-2	/	/	/
CCc1cc(C(=O)O)c(NC(=O)c2cc(OC)c(OC)c(OC)c2)s1	2	11	9	76*	0.9
CS(=O)(=O)c1nsc2nc(=O)c(/C=C3\C=Nc4ccccc43)c(N)n12	6	17	15	46*	0.8
O=C(Nc1cc(S(=O)(=O)N2CCOCC2)ccc1Cl)c1cc([N+](=O)[O-])ccc1Cl	/	-1	/	/	/
COc1ccc(C(=O)OCC(=O)N(C)C2CCS(=O)(=O)C2)cc1S(=O)(=O)N(C)Cc1ccccc1 (stereo not drawn)	/	-7	/	/	/
CCCCCn1c(=O)[nH]c2cc(C(=O)NCCc3ccc(OC)c(OC)c3)ccc2c1=O	4	-3	6	0	0.9
Cc1cc(=O)[nH]c(Nc2cccc(C(F)(F)F)c2)n1	5	-2	-6	20	1.1
O=C(Cc1cnn(-c2ccccc2)c1)c1ccc(O)c(O)c1O	18	1	69*	7	0.3
N=c1c(C(=O)NCc2ccco2)cc2c(=O)n3ccccc3nc2n1Cc1ccccc1	7	-3	3	-12	1
COC(=O)C1=C[C@@H](C(=O)OC)[C@@H]2C3=C(C(=O)[C@@]2(C)NC(=O)c2ccccc2)[C@H](C)C(C(=O)OC)=C(C(=O)OC)[C@@H]3C1	/	-5	/	/	/
S=C(Nc1ccc2nc(-c3ccccn3)c(-c3ccccn3)nc2c1)N1CCOCC1	53*	10	51*	-6	0.5
COCCn1c(SC(C)C(=O)Nc2ncc(Cl)cc2Cl)nc2ccccc21 (stereo not drawn)	-8	13	28	31*	0.7
CCc1c(C)c(C#N)c2nc3ccccc3n2c1NCCN(C)C	-12	-11	7	11	0.9
CC(=O)c1c(N)[nH]c(-c2ccccc2)nc1=S	-4	4	50*	-7	0.5
CC(C)(C)c1cc(CN(CCO)CCO)cc(C(C)(C)C)c1O	-9	8	70*	13	0.3
COc1cccc(OCC(O)CNC(C)c2ccccc2)c1 (stereo not drawn)	/	-2	/	/	/
O=C(O)CC1S/C(=N/N=C/c2ccc(-c3ccccc3[N+](=O)[O-])o2)NC1=O (stereo not drawn)	12	11	52*	9	0.5
O=C(c1ccccc1)N1CCN(C2c3cccc4cccc(c34)C2NS(=O)(=O)c2ccccc2)CC1 (stereo not drawn)	7	-34	34	-2	0.7
Oc1ccc(CCNc2c3ccccc3nc3ccccc23)cc1O	/	11	/	/	/
CCOc1ccc(NC(=O)CN2C(=O)/C(=C3\SC(=S)N(C4CCS(=O)(=O)C4)C3=O)c3ccccc32)cc1 (stereo not drawn)	/	-3	/	/	/
COc1ccc(-c2nnc(-c3cc(OC)c(OC)c(OC)c3)o2)cc1OC	-1	-3	-12	38*	1.1
Cn1cccc1/C=N/n1c(-c2ccc(Cl)cc2)n[nH]c1=S	-14	1	28	-17	0.7
CC1(C)C2CCC(C2)C1(C)NC(=O)CNCc1cccs1 (stereo not drawn)	16	13	13	30*	0.9

High-throughput results from PubChem.
